The record followed here is ChEMBL document CHEMBL1145864, “Synthesis and structure-activity relationship of a new series of COX-2 selective inhibitors: 1,5-diarylimidazoles” (J Med Chem, 2003).

Series [1] can be described thus: Half life of compound was determined at 1 mg/kg intravenous administration in rat. It is filed as ADME, organism-based. Also noted: dose 1 mg/kg, route intravenous. The settings on record: in vivo.
The target in series [2] is Prostaglandin G/H synthase 1 (Homo sapiens, UniProt P23219). Format: cell-based, U-937.
For series [3], the system named is Rattus norvegicus. The series can be described thus: In vivo anti-inflammatory activity by air pouch model at 1 mg/kg perorally in rat. The settings on record: route oral. It is filed as functional. The gist of the method: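 Rat air pouch: sterile air (20 mL) was injected subcutaneously, with 10 mL refills every 2 days. On day 7, 2 mL of 1% lambda-carrageenan in saline was injected into the pouch. Compound was given orally (suspension in 1% CMC/Tween-80, 10 mL/kg) 0.5 h before carrageenan. At 6 h, exudate was collected and centrifuged, and supernatant PGE2 was measured by ELISA.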

For series [4], the target named is T1, Prostaglandin G/H synthase 2 (Homo sapiens) (UniProt P35354).
T1 sequence (whole entry): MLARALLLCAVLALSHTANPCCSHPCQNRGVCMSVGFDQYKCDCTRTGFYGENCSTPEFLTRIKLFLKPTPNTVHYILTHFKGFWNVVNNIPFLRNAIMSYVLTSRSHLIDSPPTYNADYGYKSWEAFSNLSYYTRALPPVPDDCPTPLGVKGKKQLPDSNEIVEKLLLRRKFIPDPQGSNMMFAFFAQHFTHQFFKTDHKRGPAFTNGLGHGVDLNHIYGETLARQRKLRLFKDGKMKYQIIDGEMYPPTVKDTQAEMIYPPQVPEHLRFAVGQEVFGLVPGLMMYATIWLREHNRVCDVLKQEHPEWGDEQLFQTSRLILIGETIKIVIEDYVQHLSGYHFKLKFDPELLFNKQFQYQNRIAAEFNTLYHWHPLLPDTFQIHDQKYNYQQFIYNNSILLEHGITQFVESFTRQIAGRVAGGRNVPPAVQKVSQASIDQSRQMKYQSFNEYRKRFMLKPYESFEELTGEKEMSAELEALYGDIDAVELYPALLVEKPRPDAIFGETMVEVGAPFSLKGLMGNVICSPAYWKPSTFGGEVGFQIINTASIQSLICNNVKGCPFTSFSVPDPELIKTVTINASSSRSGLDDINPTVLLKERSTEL
The following applies: Blood; at 10 µM.

Series [5] deals with T1, Prostaglandin G/H synthase 2 (Homo sapiens). The following applies: Blood; at 1 µM.
The subject of series [6] is Rattus norvegicus. The series can be described thus: In vivo anti-inflammatory activity of compound was determined by rat carrageenan paw edema at 10 mg/kg perorally. The following applies: po.
Series [7] has as its system Rattus norvegicus. The series can be described thus: In vivo inhibition of contralateral paw swelling after oral treatment for 28 days (1 mg/kg od) was determined by adjuvabt arthritis in rat. It is filed as functional. An outline of the steps: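 Lewis rats (140–170 g, 7 weeks) received 0.5 mg Mycobacterium butyricum in light mineral oil intradermally into the right hind foot pad; controls received incomplete adjuvant. Groups of 10 were dosed orally at 1 mg/kg daily for 28 days, starting on the day of injection. Left hind paw volume was measured plethysmographically at the end and expressed as % inhibition versus controls.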

Series [8] relates to Rattus norvegicus. In words: In vivo analgesic activity of compound was determined by inflammatory hyperalgesia model at 3 mg/kg perorally in rat. Format: functional. The settings on record: route oral. An outline of the steps: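 Male Sprague–Dawley rats received 1% carrageenan suspension (0.1 mL) into the right hind foot pad. Three hours later, compound (suspended in 1% Tween-80) was given by gavage. After 30 min, a heat stimulus was applied under the inflamed paw and withdrawal latency (s) recorded. The % inhibition of the stimulus-induced latency decrease was calculated relative to the untreated left paw.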

The test system of series [9] is Rattus norvegicus. In words: In vivo anti-inflammatory activity determined by rat carrageenan paw edema method at 10 mg/kg perorally. It is filed as functional. The following applies: route oral.
The subject of series [10] is Rattus norvegicus. The series can be described thus: Percentage of [51Cr]- secreted in feces was determined by fecal drug-induced bleeding method in rat at 100 mg/kg, bid for 4 days.
In series [11] the target is T1, Prostaglandin G/H synthase 2 (Homo sapiens). In words: In vitro inhibition of Prostaglandin G/H synthase 2 (COX-2)in human whole blood at 1 uM was determined.

A value given as a limit tells only on which side of the number the result lay.

Prostaglandin G/H synthase 1, sequence (P23219 whole entry): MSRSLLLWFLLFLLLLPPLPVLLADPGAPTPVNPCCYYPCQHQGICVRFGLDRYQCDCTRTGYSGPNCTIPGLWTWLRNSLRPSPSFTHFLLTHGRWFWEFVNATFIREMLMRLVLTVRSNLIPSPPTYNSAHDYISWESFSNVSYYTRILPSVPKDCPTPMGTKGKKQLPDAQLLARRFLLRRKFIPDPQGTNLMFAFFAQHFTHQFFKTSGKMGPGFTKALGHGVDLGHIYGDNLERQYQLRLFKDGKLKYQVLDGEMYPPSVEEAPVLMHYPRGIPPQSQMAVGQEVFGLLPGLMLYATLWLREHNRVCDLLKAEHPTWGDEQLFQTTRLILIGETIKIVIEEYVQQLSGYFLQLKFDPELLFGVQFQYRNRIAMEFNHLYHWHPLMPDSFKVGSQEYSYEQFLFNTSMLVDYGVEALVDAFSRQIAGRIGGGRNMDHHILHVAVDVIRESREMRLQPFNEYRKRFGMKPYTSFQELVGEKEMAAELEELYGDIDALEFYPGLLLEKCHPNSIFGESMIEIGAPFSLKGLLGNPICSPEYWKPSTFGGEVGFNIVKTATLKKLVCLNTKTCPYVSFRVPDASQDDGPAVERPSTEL

With `CS(=O)(=O)c1ccc(-n2cnc(Cl)c2-c2ccc(F)cc2)cc1`, the half-life in series [1] was 21 h. The molecule also gave an IC50 in series [2] greater than 10 µM. This molecule gave an inhibition in vivo at 1 mg/kg in [3] of 98.1%. Besides, the inhibition came out at 100% in [4] and 89% in series [5]. The molecule further came in with an inhibition in vivo at 10 mg/kg in [6] of 41.2%.

In turn, `COc1ccc(-c2c(Cl)ncn2-c2ccc(S(N)(=O)=O)cc2)cc1F` [CIMICOXIB] gave a half-life in series [1] of 2.9 h. For the same molecule, the IC50 in [2] amounted to 3.3 µM. Moreover, the Inhibition in [7] worked out at 93%. Further, the inhibition in vivo at 3 mg/kg in series [8] is 83.4%. Moreover, the inhibition in vivo at 1 mg/kg in [3] is 98.2%. In addition, the inhibition in vivo at 10 mg/kg in series [9] was found to be 31%. For the same molecule, the inhibition in series [4] and in [5] was 100% throughout. In [10], this molecule registered a Cr secretion of 0.9%.

On to `CS(=O)(=O)c1ccc(-c2cnc(C#N)n2-c2ccc(F)cc2)cc1`, for which the inhibition stood at 74% in series [11] and 100% in series [4]. In series [2], this molecule returned an IC50 greater than 10 µM. In series [3], this molecule displayed an inhibition in vivo at 1 mg/kg of 79%. At 10 mg/kg the inhibition in vivo in series [9] was 28.5%.

Regarding `COc1ccc(-c2c(Cl)ncn2-c2ccc(S(C)(=O)=O)cc2)cc1F`, the half-life in [1] was 2.2 h. The same molecule came in with an IC50 in series [2] greater than 10 µM. In addition, the Inhibition in series [7] is reported as 86%. This molecule had an inhibition in vivo at 3 mg/kg in series [8] of 80%. In [3], testing at 1 mg/kg gave an inhibition in vivo of 89.5%. The inhibition in vivo at 10 mg/kg in series [9] was 24.2%. The inhibition in [4] was 100%; in series [5], 79%. Besides, the Cr secretion in series [10] amounted to 0.4%.
